Structures are written as SMILES. Active and inactive are the calls of the source. The rule behind the calls is not given here.

Experiment [1] has as its target T1, Adenosine receptor A1 (Homo sapiens) (UniProt P30542).
T1 sequence (whole entry): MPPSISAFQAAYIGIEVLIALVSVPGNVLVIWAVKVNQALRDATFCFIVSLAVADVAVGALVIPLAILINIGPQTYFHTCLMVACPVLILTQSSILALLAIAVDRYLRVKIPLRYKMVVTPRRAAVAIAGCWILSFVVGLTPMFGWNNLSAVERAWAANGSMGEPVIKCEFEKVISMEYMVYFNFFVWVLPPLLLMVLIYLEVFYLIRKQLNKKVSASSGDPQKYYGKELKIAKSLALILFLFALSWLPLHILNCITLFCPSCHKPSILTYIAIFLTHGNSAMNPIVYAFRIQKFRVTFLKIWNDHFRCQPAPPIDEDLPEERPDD
Nature of the experiment: AE activity is the ratio of specific binding at the end of dissociation to specific binding at the end of 120 min of equilibration at 50 uM concentration to Adenosine A1 receptor; not significantly active. An outline of the steps:
(§1)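 Test agent from DMSO stock was added for 5 min. Dissociation was started with 8-CPT plus GTPγS and stopped after 10 min by glass-fibre filtration. Nonspecific binding (8-CPT/GTPγS, no agent) was subtracted. % = specific binding after dissociation ÷ after equilibration. Means of 2–3 experiments ±SEM.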

In experiment [2] the target is T1, Adenosine receptor A1 (Homo sapiens). Description: AE activity is the ratio of specific binding at the end of dissociation to specific binding at the end of 120 min of equilibration at 50 uM concentration to Adenosine A1 receptor. An outline of the steps:
as §1

In experiment [3] the target is Adenosine receptor A2a (Homo sapiens) (UniProt P29274). Description: Percent allosteric enhancer (AE) activity from ratio of specific binding to Adenosine A2A receptor at end of dissociation to that of 120 min of equilibration.
In experiment [4] the target is T2, Adenosine receptor A3 (Homo sapiens) (UniProt P0DMS8).
T2 sequence (whole entry): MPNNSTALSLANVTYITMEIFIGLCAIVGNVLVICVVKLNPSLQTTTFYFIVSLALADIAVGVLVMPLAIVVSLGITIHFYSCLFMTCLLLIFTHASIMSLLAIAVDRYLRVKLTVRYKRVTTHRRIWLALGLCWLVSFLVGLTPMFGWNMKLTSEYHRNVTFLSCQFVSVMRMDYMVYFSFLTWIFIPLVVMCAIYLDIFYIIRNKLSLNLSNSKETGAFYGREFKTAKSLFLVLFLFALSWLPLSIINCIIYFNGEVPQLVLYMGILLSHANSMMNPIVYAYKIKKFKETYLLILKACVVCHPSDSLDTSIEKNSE
Description: Percent allosteric enhancer (AE) activity from ratio of specific binding to Adenosine A3 receptor at end of dissociation to that of 120 min of equilibration.

Experiment [5] addresses T1, Adenosine receptor A1 (Homo sapiens). Nature of the experiment: AE activity is the ratio of specific binding at the end of dissociation to specific binding at the end of 120 min of equilibration at 5 uM concentration to Adenosine A1 receptor. An outline of the steps: as §1
A further experiment concerns the target T3, Adenosine receptor A1 (Homo sapiens, UniProt P30542).
T3 sequence (P30542 whole entry): T1 sequence (whole entry)
Nature of the experiment: Effective concentration against Adenosine A1 receptor.

The target of experiment [6] is T1, Adenosine receptor A1 (Homo sapiens). Description: AE activity is the ratio of specific binding at the end of dissociation to specific binding at the end of 120 min of equilibration at 5 uM concentration to Adenosine A1 receptor; not significantly active. An outline of the steps:
as §1

Chain of Adenosine receptor A2a (Homo sapiens) (P29274 whole entry): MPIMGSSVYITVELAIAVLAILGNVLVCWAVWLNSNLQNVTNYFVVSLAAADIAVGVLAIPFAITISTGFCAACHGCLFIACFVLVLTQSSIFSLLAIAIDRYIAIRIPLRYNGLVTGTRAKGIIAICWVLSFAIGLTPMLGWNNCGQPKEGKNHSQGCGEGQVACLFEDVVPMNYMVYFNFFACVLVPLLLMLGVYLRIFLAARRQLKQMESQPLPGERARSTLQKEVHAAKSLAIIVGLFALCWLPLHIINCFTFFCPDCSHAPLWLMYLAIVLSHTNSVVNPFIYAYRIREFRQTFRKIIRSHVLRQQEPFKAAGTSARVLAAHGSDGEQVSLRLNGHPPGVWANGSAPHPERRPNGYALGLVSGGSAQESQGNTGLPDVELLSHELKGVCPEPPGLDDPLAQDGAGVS

Take `Nc1nc2c(s1)CCCc1ccccc1-2`: the AE activity entry in experiment [1] was “inactive”.

Turning to `Nc1nc2c(s1)COc1ccccc1-2`, the AE activity in experiment [2] amounted to 62%.

In the case of `COc1cc2c(cc1OC)-c1nc(N)sc1C2`, the AE activity in experiment [2] turned out to be 78%; in experiment [3], 36%; in experiment [4], 29%.

With `CC(=O)Oc1cccc2c1Cc1sc(N)nc1-2`, the AE activity was determined as 74% in experiment [5], 19% in experiment [3] and 22% in experiment [4].

`Nc1nc2c(s1)-c1ccccc1C2`: in experiment [1], the AE activity result was “inactive”.

Take `Nc1nc2c(s1)Cc1cc(Br)ccc1-2`: the AE activity entry in experiment [1] was “inactive”.

As to `COc1cc2c(c(OC)c1OC)-c1nc(N)sc1C2`, the AE activity in experiment [2] amounted to 24%.

In the case of `Nc1nc2c(s1)Cc1c(OC(=O)C3CCCCC3)cccc1-2`, the AE activity result in experiment [1] was “inactive”.

The term EC50 denotes the midpoint of the concentration-response curve. On to `COc1cc2c(c(OC)c1OC)Cc1sc(N)nc1-2`, for which, in experiment [5], the AE activity was 60%. Moreover, the half-maximal effective concentration (EC50) on Adenosine receptor A1 turned out to be 17 µM.

For `Nc1nc2c(s1)CCc1ccccc1-2`, the AE activity in experiment [2] came out at 80%. In addition, at Adenosine receptor A1, it took 17 µM to reach a half-maximal effect (EC50).

On to `Nc1nc2c(s1)CCc1cc(OC3C=CC=C3)ccc1-2`, for which the AE activity entry in experiment [6] was “inactive”.

On to `Nc1nc2c(s1)Cc1c(OC(=O)C3CCCC3)cccc1-2`, for which the AE activity in experiment [2] came to 85%. The EC50 on Adenosine receptor A1 is 4.5 µM.

`Nc1nc2c(s1)-c1ccccc1CC2`: the AE activity entry in experiment [1] was “inactive”.

As for `Nc1nc2c(s1)CCCCC2`, the AE activity result in experiment [1] was “inactive”.

As to `CC(=O)Oc1ccc2c(c1)CCc1sc(N)nc1-2`, the AE activity in experiment [2] was 95%; in experiment [3], 24%; in experiment [4], 30%.

`COc1ccc2c(c1)CCc1sc(N)nc1-2`: the AE activity turned out to be 78% in experiment [2], 18% in experiment [3] and 8% in experiment [4].

Turning to `Cc1ccc2c(c1)-c1nc(N)sc1C2`, the AE activity in experiment [2] was 72%. For the same compound, the EC50 on Adenosine receptor A1 is 4.2 µM.

Consider `CCCCCCCCOc1ccc2c(c1)CCc1sc(N)nc1-2`, for which the AE activity in experiment [5] worked out at 45%.

On to `Cc1cccc2c1Cc1sc(N)nc1-2`, for which, in experiment [2], the AE activity came out at 81%.

Turning to `COc1ccc2c(c1)Cc1sc(N)nc1-2`, the AE activity in experiment [2] was 66%. The midpoint of the response on Adenosine receptor A1, the EC50, lay at 50 µM.

For `CCCCCOc1ccc2c(c1)CCc1sc(N)nc1-2`, the AE activity in experiment [5] is 41%.

`Nc1nc2c(s1)Cc1ccccc1-2`: the AE activity in experiment [2] was determined as 91%. The same compound returned an EC50 on Adenosine receptor A1 of 38 µM.

For `Nc1nc2c(s1)CCc1cc(OC(=O)c3ccccc3)ccc1-2`, the AE activity in experiment [5] was 54%.

Turning to `Nc1nc2c(s1)CCCC2`, the AE activity in experiment [2] came out at 19%.

The values are drawn from ChEMBL document CHEMBL1135138, “2-Aminothiazoles: a new class of agonist allosteric enhancers of A(1) adenosine receptors” (Bioorg Med Chem Lett, 2002).
